{
  "source": "paper PMC8485830",
  "about": "(ChemistryOpen, 2021)",
  "assay_in_all_cases": "activity assay, unused NAD+ converted to a fluorescent compound",
  "assay_type_in_all_cases": "biochemical",
  "key": {"PARP12": {"biological_target": "T1, PARP12 (Homo sapiens, UniProt Q9H0J9)", "T1 sequence (Q9H0J9 489-684 limits assumed)": "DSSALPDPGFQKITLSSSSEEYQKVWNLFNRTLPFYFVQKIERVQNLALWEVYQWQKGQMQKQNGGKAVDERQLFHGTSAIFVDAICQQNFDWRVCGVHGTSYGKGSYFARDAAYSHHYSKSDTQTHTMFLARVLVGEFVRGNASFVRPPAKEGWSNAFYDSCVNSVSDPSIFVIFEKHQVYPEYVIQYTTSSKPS", "method_in_brief": "(§1)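 Human PARP12 or PARP16 carrying an N-terminal His tag was expressed in E. coli Rosetta2 (DE3) in autoinduction TB medium, overnight at 18 °C. It was purified by Ni-affinity and size-exclusion chromatography, then the His tag was cleaved with TEV protease. Unused NAD+ was converted to a fluorescent compound. Test compound was given in half-log dilutions, in quadruplicate. IC50 came from a four-variable sigmoidal dose–response fit.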"}, "PARP4": {"biological_target": "T2, PARP4 (Homo sapiens, UniProt Q9UKK3)", "T2 sequence (Q9UKK3 242-573 limits assumed)": "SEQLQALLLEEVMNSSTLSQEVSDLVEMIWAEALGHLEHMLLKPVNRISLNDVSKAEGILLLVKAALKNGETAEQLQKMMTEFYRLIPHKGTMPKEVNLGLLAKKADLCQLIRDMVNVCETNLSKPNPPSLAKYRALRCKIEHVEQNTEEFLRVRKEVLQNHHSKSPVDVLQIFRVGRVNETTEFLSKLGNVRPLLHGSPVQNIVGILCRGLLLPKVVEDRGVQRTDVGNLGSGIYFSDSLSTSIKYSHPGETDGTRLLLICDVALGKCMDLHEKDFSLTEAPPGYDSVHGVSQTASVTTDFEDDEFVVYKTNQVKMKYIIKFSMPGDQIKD", "method_in_brief": "(§2)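 PARP3 or PARP4 was expressed as an N-terminal His-tag construct in E. coli Rosetta2 (DE3) in autoinduction TB medium, overnight at 18 °C. It was purified by Ni-affinity followed by size-exclusion chromatography. Activity was read by converting residual NAD+ to a fluorescent product. Inhibitor was tested as half-log dilutions, with reactions in quadruplicate. IC50 was fitted with a four-variable sigmoidal dose–response curve.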"}, "PARP3": {"biological_target": "T3, PARP3 (Homo sapiens, UniProt Q9Y6F1)", "T3 sequence (Q9Y6F1 1-533)": "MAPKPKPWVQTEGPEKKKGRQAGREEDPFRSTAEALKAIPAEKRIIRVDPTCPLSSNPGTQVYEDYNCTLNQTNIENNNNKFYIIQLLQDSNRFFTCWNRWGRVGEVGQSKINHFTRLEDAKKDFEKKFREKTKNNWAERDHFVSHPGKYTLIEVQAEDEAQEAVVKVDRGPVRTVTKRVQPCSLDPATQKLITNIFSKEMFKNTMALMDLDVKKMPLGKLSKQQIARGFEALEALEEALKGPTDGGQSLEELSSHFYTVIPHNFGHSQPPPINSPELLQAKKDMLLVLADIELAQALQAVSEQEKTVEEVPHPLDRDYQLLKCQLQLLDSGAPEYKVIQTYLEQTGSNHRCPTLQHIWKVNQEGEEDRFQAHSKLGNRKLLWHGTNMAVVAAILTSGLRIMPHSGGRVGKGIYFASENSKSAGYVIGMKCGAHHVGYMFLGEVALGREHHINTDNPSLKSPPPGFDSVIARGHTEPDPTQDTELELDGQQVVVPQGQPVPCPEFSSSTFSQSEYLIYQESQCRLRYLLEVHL", "method_in_brief": "as §2"}, "PARP16": {"biological_target": "T4, PARP16 (Homo sapiens, UniProt Q8N5Y8)", "T4 sequence (Q8N5Y8 5-279 limits assumed)": "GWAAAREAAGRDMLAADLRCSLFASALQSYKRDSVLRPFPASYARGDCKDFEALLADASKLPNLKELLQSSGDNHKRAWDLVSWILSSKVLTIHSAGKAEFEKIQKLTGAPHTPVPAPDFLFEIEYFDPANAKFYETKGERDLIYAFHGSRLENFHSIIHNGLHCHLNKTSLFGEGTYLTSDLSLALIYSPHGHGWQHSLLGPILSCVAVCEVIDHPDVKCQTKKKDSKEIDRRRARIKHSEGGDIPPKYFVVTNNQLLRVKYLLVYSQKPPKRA", "method_in_brief": "as §1"}},
  "data": [
    {"smiles": "N#Cc1ccc(Oc2ccc(C(N)=O)cc2)cc1", "note": "[compound 10, 4‐(4‐cyanophenoxy)benzamide]", "values": [
      {"measurement": "IC50", "setting": "PARP12", "result": "> 10", "unit": "µM"},
      {"measurement": "IC50", "setting": "PARP4", "result": "> 100", "unit": "µM"},
      {"measurement": "IC50", "setting": "PARP3", "result": "> 100", "unit": "µM"},
      {"measurement": "IC50", "setting": "PARP16", "result": "> 10", "unit": "µM"}
    ]},
    {"smiles": "NC(=O)c1ccc(Oc2cccc(C(N)=O)c2)cc1", "note": "[compound 20, 3‐(4‐carbamoylphenoxy)benzamide]", "values": [
      {"measurement": "IC50", "setting": "PARP12", "result": "> 10", "unit": "µM"},
      {"measurement": "IC50", "setting": "PARP4", "result": 7, "unit": "µM"},
      {"measurement": "IC50", "setting": "PARP3", "result": "> 100", "unit": "µM"},
      {"measurement": "IC50", "setting": "PARP16", "result": "> 10", "unit": "µM"}
    ]}
  ]
}
